Data as given in ChEMBL document CHEMBL1126585, “Effect of N-methyl substitution of the peptide bonds in luteinizing hormone-releasing hormone agonists” (J Med Chem, 1993).
Square brackets hold non-standard residues; d marks the D form. Peptide text beside a SMILES is read from it. 1Nal = N[C@@H](Cc1cccc2ccccc12)C(=O)O; NMeF = CN[C@@H](Cc1ccccc1)C(=O)O; pGlu = O=C1CC[C@@H](C(=O)O)N1; NMeS = CN[C@@H](CO)C(=O)O

Assays:
[1] = Clearance in rat after iv dose (100 ug/kg); format: ADME, organism-based; settings: in vivo, 0.1 mg/kg
Outline: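 Castrate male rats given 100 μg/kg iv bolus; blood sampled over 6 h with EDTA anticoagulant. Plasma levels by RIA with antibody recognizing C-terminal Leu-Arg-Pro-NHEt or Leu-Arg-Pro-GlyNH₂ (rabbit antisera C-402 with [125I-Tyr⁵]leuprolide tracer, or 5328W with [125I-Tyr⁵,DLys⁶]LHRH). AUC by trapezoidal rule; whole-body clearance = dose/AUC, mL/min per kg.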

chymotrypsin = assay: Chymotrypsin degradation half-life was determined; format: ADME
Rattus norvegicus [2] = species: Rattus norvegicus; assay: Intestinal stability against rat jejunum sac, activity is expressed as T1/2; format: functional
Outline: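 Rat jejunal sac in vitro; T1/2 taken as time, in min, for lumenal compound concentration to fall by 50%.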

Rattus norvegicus [3] = species: Rattus norvegicus; assay: Tested in vitro for LH release from cultured rat pituitary cells, activity is expressed as pD2 value; format: functional, Pituitary gland cell
Outline: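 Cultured rat pituitary cells; LH release measured across agonist concentrations; pD2 = negative log of agonist concentration giving 50% of maximal LH release.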

Rattus norvegicus [4] = species: Rattus norvegicus; assay: In vitro for LH release inhibition from cultured rat pituitary cells, activity is expressed as pA2 value; format: functional, cell-based; settings: Pituitary gland cell, read-out: pA2 (converted)
Outline: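 Cultured rat pituitary cells releasing LH in response to agonist; pA2 = negative log of antagonist concentration requiring 2-fold more agonist for LH release.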

Row | clearance [1] | half-life (chymotrypsin) | Compound | T1/2 (Rattus norvegicus [2]) | pD2 (Rattus norvegicus [3]) | Kb (Rattus norvegicus [4])
1 | 1.7 L/h/kg | > 15 min | CCNC(=O)[C@@H]1CCCN1C(=O)[C@H](CCCN=C(N)N)NC(=O)[C@H](CC(C)C)NC(=O)[C@@H](CC(C)C)NC(=O)[C@H](Cc1ccc(O)cc1)NC(=O)[C@H](CO)NC(=O)[C@H](Cc1cccc2ccccc12)NC(=O)[C@H](Cc1c[nH]cn1)NC(=O)[C@@H]1CCC(=O)N1 ([pGlu]H[1Nal]SY[dL]LRP-NHEt) | 25 min |  | 
2 | 0.33 L/h/kg | 0.5 min | CC(C)C[C@H](NC(=O)[C@@H](Cc1ccc2ccccc2c1)NC(=O)[C@H](Cc1ccc(O)cc1)NC(=O)[C@H](CO)NC(=O)[C@H](Cc1c[nH]c2ccccc12)NC(=O)[C@H](Cc1cnc[nH]1)NC(=O)[C@@H]1CCC(=O)N1)C(=O)N[C@@H](CCCNC(=N)N)C(=O)N1CCC[C@H]1C(=O)NCC(N)=O [NAFARELIN] |  | 11.05 | 
3 | 0.984 L/h/kg |  | CCNC(=O)[C@@H]1CCCN1C(=O)[C@H](CCCN=C(N)N)NC(=O)[C@H](CC(C)C)NC(=O)[C@@H](Cc1c[nH]c2ccccc12)NC(=O)[C@H](Cc1ccc(O)cc1)NC(=O)[C@H](CO)NC(=O)[C@H](Cc1c[nH]c2ccccc12)NC(=O)[C@H](Cc1cnc[nH]1)N(C)C(=O)[C@@H]1CCC(=O)N1 |  |  | 0.0055 µM
4 | 1.86 L/h/kg | 6 min | CCNC(=O)[C@@H]1CCCN1C(=O)[C@H](CCCN=C(N)N)NC(=O)C(CC(C)C)NC(=O)C(CC(C)C)NC(=O)[C@H](Cc1ccc(O)cc1)NC(=O)[C@H](CO)NC(=O)[C@H](Cc1c[nH]c2ccccc12)NC(=O)[C@H](Cc1ccccc1)N(C)C(=O)[C@@H]1CCC(=O)N1 (stereo in doubt) | 18 min |  | 0.0295 µM
5 | 0.204 L/h/kg | > 60 min | CC(C)C[C@H](NC(=O)[C@@H](Cc1ccc2ccccc2c1)NC(=O)[C@H](Cc1ccc(O)cc1)N(C)C(=O)[C@H](CO)NC(=O)[C@H](Cc1c[nH]c2ccccc12)NC(=O)[C@H](Cc1c[nH]cn1)NC(=O)[C@@H]1CCC(=O)N1)C(=O)N[C@@H](CCCN=C(N)N)C(=O)N1CCC[C@H]1C(=O)NCC(N)=O | 33 min | 10.95 | 
6 | 1.73 L/h/kg |  | CCNC(=O)[C@@H]1CCCN1C(=O)[C@H](CCCN=C(N)N)NC(=O)[C@H](CC(C)C)NC(=O)[C@@H](Cc1c[nH]c2ccccc12)NC(=O)[C@H](Cc1ccc(O)cc1)NC(=O)[C@H](CO)NC(=O)[C@H](Cc1c[nH]c2ccccc12)NC(=O)[C@H](Cc1ccccc1)NC(=O)[C@@H]1CCC(=O)N1 ([pGlu]FWSY[dW]LRP-NHEt) | 10.8 min |  | 
7 | 0.232 L/h/kg |  | CC(C)C[C@H](NC(=O)[C@@H](Cc1ccc2ccccc2c1)NC(=O)[C@H](Cc1ccc(O)cc1)NC(=O)[C@H](CO)NC(=O)[C@H](Cc1c[nH]c2ccccc12)NC(=O)[C@H](Cc1c[nH]cn1)NC(=O)[C@@H]1CCC(=O)N1)C(=O)N(C)[C@@H](CCCN=C(N)N)C(=O)N1CCC[C@H]1C(=O)NCC(N)=O |  |  | 0.0112 µM
8 | 2.67 L/h/kg | 3.7 min | CCNC(=O)[C@@H]1CCCN1C(=O)[C@H](CCCN=C(N)N)NC(=O)[C@H](CC(C)C)NC(=O)[C@@H](Cc1c[nH]c2ccccc12)NC(=O)[C@H](Cc1ccc(O)cc1)NC(=O)[C@H](CO)NC(=O)[C@H](Cc1c[nH]c2ccccc12)NC(=O)[C@H](Cc1ccccc1)N(C)C(=O)[C@@H]1CCC(=O)N1 ([pGlu][NMeF]WSY[dW]LRP-NHEt) | 44.4 min |  | 

Continued, compound first:

Row | Compound | clearance [1] | half-life (chymotrypsin) | T1/2 (Rattus norvegicus [2]) | pD2 (Rattus norvegicus [3]) | Kb (Rattus norvegicus [4])
9 | CCNC(=O)[C@@H]1CCCN1C(=O)[C@H](CCCN=C(N)N)NC(=O)C(CC(C)C)NC(=O)C(CC(C)C)NC(=O)[C@H](Cc1ccc(O)cc1)NC(=O)[C@H](CO)NC(=O)[C@H](Cc1c[nH]c2ccccc12)NC(=O)[C@H](Cc1c[nH]cn1)N(C)C(=O)[C@@H]1CCC(=O)N1 (stereo in doubt) | 0.43 L/h/kg | 7 min |  |  | 
10 | CCNC(=O)[C@@H]1CCCN1C(=O)[C@H](CCCN=C(N)N)NC(=O)[C@H](CC(C)C)NC(=O)[C@@H](CC(C)C)NC(=O)[C@H](Cc1ccc(O)cc1)N(C)C(=O)[C@H](CO)NC(=O)[C@H](Cc1c[nH]c2ccccc12)NC(=O)[C@H](Cc1cnc[nH]1)NC(=O)[C@@H]1CCC(=O)N1 | 0.492 L/h/kg | > 60 min |  |  | 
11 | CC(C)C[C@H](NC(=O)[C@@H](Cc1ccc2ccccc2c1)NC(=O)[C@H](Cc1ccc(O)cc1)NC(=O)[C@H](CO)N(C)C(=O)[C@H](Cc1c[nH]c2ccccc12)NC(=O)[C@H](Cc1c[nH]cn1)NC(=O)[C@@H]1CCC(=O)N1)C(=O)N[C@@H](CCCN=C(N)N)C(=O)N1CCC[C@H]1C(=O)NCC(N)=O | 1.65 L/h/kg | > 60 min | 47 min | 11.3 | 
12 | CC(C)C[C@H](NC(=O)[C@@H](CC(C)C)NC(=O)[C@H](Cc1ccc(O)cc1)NC(=O)[C@H](CO)NC(=O)[C@H](Cc1c[nH]c2ccccc12)NC(=O)[C@H](Cc1c[nH]cn1)NC(=O)[C@@H]1CCC(=O)N1)C(=O)N[C@@H](CCCN=C(N)N)C(=O)N1CCC[C@H]1C(=O)N(C)CC(N)=O | 0.586 L/h/kg | 1 min | 8.4 min | 8.73 | 
13 | CCNC(=O)[C@@H]1CCCN1C(=O)[C@H](CCCN=C(N)N)NC(=O)[C@H](CC(C)C)N(C)C(=O)[C@@H](CC(C)C)NC(=O)[C@H](Cc1ccc(O)cc1)NC(=O)[C@H](CO)NC(=O)[C@H](Cc1c[nH]c2ccccc12)NC(=O)[C@H](Cc1c[nH]cn1)NC(=O)[C@@H]1CCC(=O)N1 | 0.498 L/h/kg | 1 min | 4.1 min | 10.45 | 
14 | CCNC(=O)[C@@H]1CCCN1C(=O)[C@H](CCCNC(=N)N)NC(=O)[C@H](CC(C)C)NC(=O)[C@@H](CC(C)C)NC(=O)[C@H](Cc1ccc(O)cc1)NC(=O)[C@H](CO)NC(=O)[C@H](Cc1c[nH]c2ccccc12)NC(=O)[C@H](Cc1c[nH]cn1)NC(=O)[C@@H]1CCC(=O)N1 [LEUPROLIDE] | 0.54 L/h/kg | 1 min | 4 min |  | 
15 | CCNC(=O)[C@@H]1CCCN1C(=O)[C@H](CCCN=C(N)N)NC(=O)[C@H](CC(C)C)NC(=O)[C@@H](CC(C)C)NC(=O)[C@H](Cc1ccc(O)cc1)NC(=O)[C@H](CO)NC(=O)[C@H](Cc1cccc2ccccc12)N(C)C(=O)[C@H](Cc1c[nH]cn1)NC(=O)[C@@H]1CCC(=O)N1 | 0.867 L/h/kg | > 60 min | 44 min |  | 0.257 µM
16 | CCNC(=O)[C@@H]1CCCN1C(=O)[C@H](CCCN=C(N)N)NC(=O)[C@H](CC(C)C)NC(=O)[C@@H](CC(C)C)N(C)C(=O)[C@H](Cc1ccc(O)cc1)NC(=O)[C@H](CO)NC(=O)[C@H](Cc1c[nH]c2ccccc12)NC(=O)[C@H](Cc1c[nH]cn1)NC(=O)[C@@H]1CCC(=O)N1 |  |  | 54 min | 9.61 | 
17 | CCNC(=O)[C@@H]1CCCN1C(=O)[C@H](CCCN=C(N)N)N(C)C(=O)[C@H](CC(C)C)NC(=O)[C@@H](CC(C)C)NC(=O)[C@H](Cc1ccc(O)cc1)NC(=O)[C@H](CO)NC(=O)[C@H](Cc1c[nH]c2ccccc12)NC(=O)[C@H](Cc1c[nH]cn1)NC(=O)[C@@H]1CCC(=O)N1 |  | 1 min | 6.6 min | 7 | 
18 | CC(C)C[C@H](NC(=O)[C@@H](Cc1ccc2ccccc2c1)NC(=O)[C@H](Cc1ccc(O)cc1)NC(=O)[C@H](CO)NC(=O)[C@H](Cc1c[nH]c2ccccc12)NC(=O)[C@H](Cc1ccccc1)N(C)C(=O)[C@@H]1CCC(=O)N1)C(=O)N[C@@H](CCCN=C(N)N)C(=O)N1CCC[C@H]1C(=O)NCC(N)=O |  |  |  |  | 0.00158 µM
19 | CCNC(=O)[C@@H]1CCCN1C(=O)[C@H](CCCN=C(N)N)NC(=O)[C@H](CC(C)C)NC(=O)[C@@H](CC(C)C)NC(=O)[C@H](Cc1ccc(O)cc1)NC(=O)[C@H](CO)N(C)C(=O)[C@H](Cc1c[nH]c2ccccc12)NC(=O)[C@H](Cc1c[nH]cn1)NC(=O)[C@@H]1CCC(=O)N1 ([pGlu]HW[NMeS]Y[dL]LRP-NHEt) | 1.01 L/h/kg | > 60 min | > 90 min |  | 
20 | CCNC(=O)[C@@H]1CCCN1C(=O)[C@H](CCCN=C(N)N)NC(=O)[C@H](CC(C)C)NC(=O)[C@@H](CC(C)C)N(C)C(=O)[C@H](Cc1ccc(O)cc1)NC(=O)[C@H](CO)NC(=O)[C@H](Cc1c[nH]c2ccccc12)NC(=O)[C@H](Cc1cnc[nH]1)NC(=O)[C@@H]1CCC(=O)N1 | 1.26 L/h/kg | 1 min |  |  | 
